Laboratory results reported in ChEMBL document CHEMBL1151692, “Substituted hippurates and hippurate analogs as substrates and inhibitors of peptidylglycine alpha-hydroxylating monooxygenase (PHM)” (Bioorg Med Chem, 2008).
Where a SMILES comes first, the peptide text is derived from it. The star is where a group is joined. Bz = O=C(c1ccccc1)*

Key:
[1] = molecular target: peptidylglycine alpha-amidating monooxygenase (Rattus norvegicus) (UniProt P14925); experiment: Inhibition of rat peptidylamidoglycolate lyase assessed as ascorbate-independent dealkylation of alpha-hydroxy-hipurate; set-up: concentration or dose not given beside the values; conditions: concentration not given here
[2] = molecular target: T1, Peptidylglycine alpha-amidating monooxygenase (Rattus norvegicus) (UniProt P14925); experiment: Ratio of Vm(app) to Km(app) for rat recombinant peptidylglycine alpha-amidating monooxygenase relative to hippuric acid
T1 sequence (whole entry): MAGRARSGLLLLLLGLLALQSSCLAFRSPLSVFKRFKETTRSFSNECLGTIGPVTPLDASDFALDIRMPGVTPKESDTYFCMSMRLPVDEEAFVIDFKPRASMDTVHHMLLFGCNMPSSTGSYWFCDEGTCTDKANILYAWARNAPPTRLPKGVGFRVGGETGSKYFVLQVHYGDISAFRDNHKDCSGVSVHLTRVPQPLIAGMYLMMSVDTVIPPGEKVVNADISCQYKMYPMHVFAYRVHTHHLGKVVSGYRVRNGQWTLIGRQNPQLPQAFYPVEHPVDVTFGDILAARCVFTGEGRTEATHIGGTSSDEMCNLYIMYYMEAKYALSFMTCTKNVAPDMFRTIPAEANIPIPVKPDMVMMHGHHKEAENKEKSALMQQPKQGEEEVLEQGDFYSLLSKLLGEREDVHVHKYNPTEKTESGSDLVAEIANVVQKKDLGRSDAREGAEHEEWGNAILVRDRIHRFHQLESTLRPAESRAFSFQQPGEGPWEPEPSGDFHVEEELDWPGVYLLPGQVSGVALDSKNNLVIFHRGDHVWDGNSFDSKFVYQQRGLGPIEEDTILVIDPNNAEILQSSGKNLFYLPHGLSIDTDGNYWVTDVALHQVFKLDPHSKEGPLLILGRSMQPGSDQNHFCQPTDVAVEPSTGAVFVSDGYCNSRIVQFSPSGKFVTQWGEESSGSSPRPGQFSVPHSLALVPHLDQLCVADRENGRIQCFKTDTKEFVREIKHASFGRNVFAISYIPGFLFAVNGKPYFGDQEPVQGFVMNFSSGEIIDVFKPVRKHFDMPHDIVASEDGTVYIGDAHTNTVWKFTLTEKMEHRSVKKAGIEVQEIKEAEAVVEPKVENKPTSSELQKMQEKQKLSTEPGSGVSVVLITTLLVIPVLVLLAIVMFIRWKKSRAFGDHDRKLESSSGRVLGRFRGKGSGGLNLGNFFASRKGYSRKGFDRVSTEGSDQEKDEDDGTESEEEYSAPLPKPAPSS
In short: (§1)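 Recombinant rat type A medullary thyroid carcinoma PAM (bifunctional), 15–50 μg, in 100 mM MES/NaOH pH 6.0, 30 mM NaCl, 1% ethanol, 0.001% Triton X-100, 10 μg/mL catalase, 1.0 μM Cu(NO3)2, 5.0 mM ascorbate, ~200 μM O2, 37 °C. Substrate generally 0.3–5.0 KM,app. Initial O2 consumption rates read by oxygen monitor and fit to Michaelis–Menten.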

[3] = molecular target: T1, Peptidylglycine alpha-amidating monooxygenase (Rattus norvegicus); experiment: (§2) Activity of rat recombinant peptidylglycine alpha-amidating monooxygenase assessed as stimulation of oxygen consumption
[4] = molecular target: T1, Peptidylglycine alpha-amidating monooxygenase (Rattus norvegicus); experiment: Ratio of Vm(app) to Km(app) for rat recombinant peptidylglycine alpha-amidating monooxygenase
In short: as §1

[5] = molecular target: T1, Peptidylglycine alpha-amidating monooxygenase (Rattus norvegicus); experiment: Inhibition of rat recombinant peptidylglycine alpha-amidating monooxygenase in presence of DMSO
[6] = molecular target: T1, Peptidylglycine alpha-amidating monooxygenase (Rattus norvegicus); experiment: Inhibition of rat recombinant peptidylglycine alpha-amidating monooxygenase assessed as inhibition of N-dansyl-Tyr-Val-Gly amidation
[7] = substrate: Nc1ccccc1C(=O)NCC(=O)O; experiment: as §2
[8] = substrate: O=C(O)CNC(=O)/C=C/c1ccccc1; experiment: as §2
[9] = substrate: O=C(O)CNC(=O)CNC(=O)CNC(=O)c1ccccc1; experiment: as §2
[10] = substrate: Cc1cccc(C(=O)NCC(=O)O)c1; experiment: as §2
[11] = substrate: O=C(O)CNC(=O)c1ccco1; experiment: as §2
[12] = substrate: O=C(O)CNC(=O)c1ccccc1O; experiment: as §2
[13] = substrate: O=C(O)CNC(=O)CNC(=O)CCl; experiment: as §2
[14] = substrate: O=C(O)CNC(=O)CCc1ccccc1; experiment: as §2
[15] = substrate: O=C(O)CNC(=O)CNC(=O)c1ccccc1; experiment: as §2
[16] = substrate: O=C(O)CNC(=O)c1cccc(Cl)c1; experiment: as §2
[17] = substrate: O=C(O)CNC(=O)CNC(=O)c1ccc([N+](=O)[O-])cc1; experiment: as §2
[18] = substrate: O=C(O)CNC(=O)SCc1ccccc1; experiment: as §2
[19] = substrate: O=C(O)CNC(=O)CCCCc1ccccc1; experiment: as §2
[20] = substrate: O=C(O)CNC(=O)c1ccc(Br)cc1; experiment: as §2
[21] = substrate: O=C(O)CNC(=O)C1CC1c1ccccc1; experiment: as §2
[22] = substrate: O=C(O)CNC(=O)c1ccc(O)cc1; experiment: as §2
[23] = substrate: CCc1ccc(C(=O)NCC(=O)O)cc1; experiment: as §2
[24] = substrate: O=C(O)CNC(=O)c1ccccc1I; experiment: as §2
[25] = substrate: O=C(O)CNC(=O)[C@@H]1CCC(=O)N1; experiment: as §2
[26] = substrate: O=C(O)CNC(=O)CCCCCc1ccccc1; experiment: as §2
[27] = substrate: Cc1ccccc1C(=O)NCC(=O)O; experiment: as §2
[28] = substrate: C[C@@H](NC(=O)c1ccccc1)C(=O)O; experiment: as §2
[29] = substrate: O=C(O)CNC(=O)c1ccc(Cl)cc1; experiment: as §2
[30] = substrate: COc1ccc(C(=O)NCC(=O)O)cc1; experiment: as §2
[31] = substrate: O=C(O)CNC(=S)CCc1ccccc1; experiment: as §2
[32] = substrate: O=C(O)CNC(=O)/C=C/c1ccco1; experiment: as §2
[33] = substrate: Cc1ccc(C(=O)NCC(=O)O)cc1; experiment: as §2
[34] = substrate: O=C(O)CNC(=S)Cc1ccccc1; experiment: as §2
[35] = substrate: O=C(O)CNC(=O)Nc1ccccc1; experiment: as §2
[36] = substrate: O=C(O)CNC(=O)c1ccc([N+](=O)[O-])cc1; experiment: as §2
[37] = substrate: O=C(O)CNC(=O)OCc1ccccc1; experiment: as §2
[38] = substrate: O=C(O)CNC(=O)c1ccc(C(F)(F)F)cc1; experiment: as §2
[39] = substrate: Nc1ccc(C(=O)NCC(=O)O)cc1; experiment: as §2
[40] = substrate: O=C(O)CNC(=O)CCCCCCCc1ccccc1; experiment: as §2
[41] = substrate: CCCc1ccc(C(=O)NCC(=O)O)cc1; experiment: as §2

Work on `O=C(NC(CSC(=O)c1ccccc1)C(=O)O)c1ccccc1` (single isomer, unassigned) yielded an inhibition [1] of less than 5%.

Molecule `CC(NC(=S)c1ccccc1)C(=O)O` (centres undefined) has an inhibition [1] of less than 5%.

`O=C(O)CNC(=O)CNC(=O)CNC(=O)c1ccccc1` (Bz-Gly-Gly-Gly-OH) gave an Activity [2] of 4.7, a Vmax(app) [3] of 8.8 s⁻¹ and a Ratio [4] of 2.9 ×10⁴ /M/s.

Molecule `CCc1ccc(C(=O)NCC(=O)O)cc1` has an Activity [2] of 0.5, a Vmax(app) [3] of 3.6 s⁻¹ and a Ratio [4] of 3.1 ×10³ /M/s.

`Cc1ccc(C(=O)NCC(=O)O)cc1` gave an Activity [2] of 0.5, a Vmax(app) [3] of 5.7 s⁻¹ and a Ratio [4] of 3.2 ×10³ /M/s.

`O=C(O)CNC(=O)OCc1ccccc1` was tested, and the Activity [2] was 2.4, the Vmax(app) [3] was 8.6 s⁻¹ and the Ratio [4] was 1.5 ×10⁴ /M/s.

Work on `O=C(O)CNC(=O)c1ccco1` yielded an Activity [2] of 0.5, a Vmax(app) [3] of 7.5 s⁻¹ and a Ratio [4] of 2.8 ×10³ /M/s.

`O=C(O)CSC(=S)CCc1ccccc1` showed a Kis [5] of 30 µM, a Kis [6] of 9.4 µM and an inhibition [1] of less than 5%.

For `O=C(O)CNC(=S)CCc1ccccc1`, the Activity [2] was 6.8, the Vmax(app) [3] was 1.6 s⁻¹ and the Ratio [4] was 4.2 ×10⁴ /M/s.

`CC(C)(C)OC(=O)NCC(=O)O` was tested, and the Activity [2] was 0.3, the Vmax(app) [3] was 6.3 s⁻¹ and the Ratio [4] was 1.7 ×10³ /M/s.

`O=C(O)CNC(=O)CCc1ccccc1` gave an Activity [2] of 1.8, a Vmax(app) [3] of 9.9 s⁻¹ and a Ratio [4] of 1.1 ×10⁴ /M/s.

With `O=C(O)CNCc1ccccc1` the inhibition [1] was less than 5%.

Work on `CC(C#N)(CCC(=O)O)SC(=S)c1ccccc1` (centres undefined) yielded an inhibition [1] of less than 5%.

For `O=C(NCC[C@H](O)C(=O)O)OCc1ccccc1`, the inhibition [1] was less than 5%.

For `Nc1ccccc1C(=O)NCC(=O)O`, the Activity [2] was 0.5, the Vmax(app) [3] was 4.2 s⁻¹ and the Ratio [4] was 2.9 ×10³ /M/s.

Work on `O=C(O)CNC(=O)c1ccc(Br)cc1` yielded an Activity [2] of 0.8, a Vmax(app) [3] of 2.5 s⁻¹ and a Ratio [4] of 4.9 ×10³ /M/s.

For `O=C(O)CNC(=O)C1CC1c1ccccc1` (centres undefined), the Activity [2] was 1.8, the Vmax(app) [3] was 10 s⁻¹ and the Ratio [4] was 1.1 ×10⁴ /M/s.

`O=C(O)CNC(=O)c1ccc([N+](=O)[O-])cc1` was tested, and the Activity [2] was 1.4, the Vmax(app) [3] was 4.2 s⁻¹ and the Ratio [4] was 8.9 ×10³ /M/s.

B1: Peptidylglycine alpha-amidating monooxygenase (Rattus norvegicus), P14925 (protein)
chain: MAGRARSGLLLLLLGLLALQSSCLAFRSPLSVFKRFKETTRSFSNECLGTIGPVTPLDASDFALDIRMPGVTPKESDTYFCMSMRLPVDEEAFVIDFKPRASMDTVHHMLLFGCNMPSSTGSYWFCDEGTCTDKANILYAWARNAPPTRLPKGVGFRVGGETGSKYFVLQVHYGDISAFRDNHKDCSGVSVHLTRVPQPLIAGMYLMMSVDTVIPPGEKVVNADISCQYKMYPMHVFAYRVHTHHLGKVVSGYRVRNGQWTLIGRQNPQLPQAFYPVEHPVDVTFGDILAARCVFTGEGRTEATHIGGTSSDEMCNLYIMYYMEAKYALSFMTCTKNVAPDMFRTIPAEANIPIPVKPDMVMMHGHHKEAENKEKSALMQQPKQGEEEVLEQGDFYSLLSKLLGEREDVHVHKYNPTEKTESGSDLVAEIANVVQKKDLGRSDAREGAEHEEWGNAILVRDRIHRFHQLESTLRPAESRAFSFQQPGEGPWEPEPSGDFHVEEELDWPGVYLLPGQVSGVALDSKNNLVIFHRGDHVWDGNSFDSKFVYQQRGLGPIEEDTILVIDPNNAEILQSSGKNLFYLPHGLSIDTDGNYWVTDVALHQVFKLDPHSKEGPLLILGRSMQPGSDQNHFCQPTDVAVEPSTGAVFVSDGYCNSRIVQFSPSGKFVTQWGEESSGSSPRPGQFSVPHSLALVPHLDQLCVADRENGRIQCFKTDTKEFVREIKHASFGRNVFAISYIPGFLFAVNGKPYFGDQEPVQGFVMNFSSGEIIDVFKPVRKHFDMPHDIVASEDGTVYIGDAHTNTVWKFTLTEKMEHRSVKKAGIEVQEIKEAEAVVEPKVENKPTSSELQKMQEKQKLSTEPGSGVSVVLITTLLVIPVLVLLAIVMFIRWKKSRAFGDHDRKLESSSGRVLGRFRGKGSGGLNLGNFFASRKGYSRKGFDRVSTEGSDQEKDEDDGTESEEEYSAPLPKPAPSS
In the case of B1, the Km [7] is reported as 1400 µM, the Km [8] is reported as 230 µM and the Km [9] is reported as 310 µM. It also gave a Km [10] of 1400 µM, a Km [11] of 2700 µM and a Km [12] of 860 µM. The Km [13] was 420 µM, the Km [14] was 940 µM and the Km [15] was 78 µM. It also gave a Km [16] of 2200 µM, a Km [17] of 110 µM and a Km [18] of 59 µM. The Km [19] was 150 µM, the Km [20] was 520 µM and the Km [21] was 900 µM. It also gave a Km [22] of 1700 µM, a Km [23] of 1200 µM and a Km [24] of 3400 µM. The Km [25] was 310 µM, the Km [26] was 51 µM and the Km [27] was 4300 µM. The Km [28] was 84000 µM, the Km [29] was 620 µM and the Km [30] was 820 µM. For the same molecule, the Km [31] was 38 µM, the Km [32] was 1200 µM and the Km [33] was 1800 µM. For the same molecule, the Km [34] was 24 µM, the Km [35] was 360 µM and the Km [36] was 470 µM. The Km [37] was 590 µM, the Km [38] was 770 µM and the Km [39] was 2600 µM. The Km [40] was 100 µM and the Km [41] was 1200 µM.
